Screening results deposited in PubChem by several laboratories.
STAT3 activator – IL-6 driven STAT3 reporter potentiators, primary screen, U3A cells, luciferase, luminescence, MLSCN library. activation (% of control), % at 5.6 µM. hit rate 0.91% among 190,000. IL-6 STAT3-luciferase reporter; 100% = signal with IL-6 EC80 alone;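 active = activation above the screen-wide mean of compound activation plus 3 SD, cut at about 130% in these data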;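 also: 0% = background luminescence of wells with medium and substrate only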
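Test system: human U3A cells carrying STAT3-luciferase construct; control set: IL-6-only wells as 100% reference; timing: compound pre-incubation 1 h before IL-6, then 6 h stimulation at 37 °C; also added: IL-6 stimulus at 33 ng/mL final; evaluation: % activation versus median of IL-6-stimulated wells; detection: reporter luminescence signal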
NF-kB neuron act – activators of NF-kB expression in neurons, primary screen, cell-based, HTS | human neuronal cells, NF-kB reporter expression; active compounds read high | fold change at 12.5 µM | hit rate 1.6% among 190,000 | AID 1239, 2008; in the data active = fold change above about 3.3
STAT1 inh – STAT1 signaling inhibitors, primary screen, cell-based, HTS, luciferase reporter; hit rate 0.35% among 200,000; AID 920, 2007; inhibition, % at 5.5 µM; NIH 3T3 STAT1-luciferase reporter, IFN-gamma, luminescence;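 active = inhibition above a set limit, the mean inhibition across all tested compounds plus 3 SD, cut at about 34% in these data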;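 also: 0% = IFN-gamma with DMSO and 100% = IFN-gamma with 300 µM nifuroxazide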
APP 5'UTR act – activators of APP 5'UTR luciferase reporter, primary screen, SH-SY5Y cells. AID 1276, 2008. activation, % at 2 µM. SH-SY5Y APP 5'UTR luciferase reporter, luminescence; zero percent = DMSO vehicle wells. hit rate 1% among 190,000;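 active = activation above a set limit, based on mean plus 3 SD of controls, cut at about 140% in these data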
STAT3 inh – IL-6 driven STAT3 reporter inhibitors, primary screen, U3A cells, luciferase, luminescence, MLSCN library; IL-6 STAT3-luciferase reporter; host cell line lacks STAT1; inhibition, % at 5.5 µM; hit rate 0.89% among 190,000; AID 862, 2007;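 active = inhibition above the mean inhibition across all screened compounds plus 3 SD, cut at about 44% in these data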;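 also: 0% = DMSO only wells and 100% = 100 µM nifuroxazide control wells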
STAT1 act – STAT1 signaling activators, primary screen, cell-based, HTS, luciferase reporter; NIH 3T3 STAT1-luciferase reporter, IFN-gamma, luminescence; 100% = IFN-gamma alone, no compound; activation (% of control), % at 5.5 µM; hit rate 2.6% among 200,000;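 active = activation above the screen-wide mean activation plus 3 SD, cut at about 130% in these data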;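 also: raw ratio to IFN-gamma control signal so 100% means no change and 0% no light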
* marks the source's active call; other numbers are inactive results; x = not tested or not shown. Hits are enriched below; roughly 5.1% of the tested compounds scored in any of these assays.

SMILES | STAT3 activator | NF-kB neuron act | STAT1 inh | APP 5'UTR act | STAT3 inh | STAT1 act
CN1C(=S)SC(N(O)C=C2C=CC(=O)C=C2)C1(C)C (centres undefined) | 101 | 1.4 | -4 | -7 | 3 | 104
O=C(Nc1ccc(N2CCCCC2)cc1)c1ccccn1 | 9 | 0.43 | 96* | -41 | 110* | 11
O=C1CCCC(O)=C1C1C2=C(CCCC2=O)OC2=C1C(=O)CCC2 | 101 | 1.1 | -5 | -16 | 4 | 104
COc1ccc(C(=O)C(OC(=O)c2ccccc2Cl)c2ccccc2)cc1 (centres undefined) | 118 | 1.5 | -44 | 26 | -28 | 140*
Cc1ccc(O)c(/C=N/NC(=O)c2[nH]ncc2Br)c1 | 103 | 8.1* | -35 | -2 | -5 | 131*
O=C(/C=C/c1ccc(Cl)cc1)NCc1ccco1 | 106 | 1.8 | -15 | 21 | -10 | 113
CCC(=O)n1nc(-c2ccc(Cl)cc2)nc1SC | 89 | 2 | -14 | 21 | 16 | 113
O=c1cc(-c2ccccc2)[nH]c2nc3ccccc3n12 | 73 | 4.8* | 6 | 116 | 36 | 94
Cc1[nH]c2ccccc2c1/C=N/NC(=O)CCC(=O)Nc1ccccc1 | 115 | 0.92 | -3 | 16 | -14 | 100
CCOc1ccc(-c2ccc(SCc3ccccn3)nn2)cc1 | 85 | 1.1 | -33 | 49 | 26 | 129*
CCN(CC(=O)Nc1ccccc1C(=O)OC)S(=O)(=O)c1ccc(OC)cc1 | 99 | 0.96 | 2 | -12 | 7 | 98
COCCNC(=O)C(=O)NNC(=O)COc1ccc(OC)cc1 | 102 | 1.2 | -2 | 20 | 2 | 101
Cc1nc(NC2=NCN(CCc3ccccc3)CN2)nc2c(C)cccc12 | 158* | x | -2 | 54 | -67 | 102
COc1cc(OC)cc(C(=O)Nc2cccc(C(C)=O)c2)c1 | 87 | 1.2 | 1 | 3 | 18 | 99
Cc1nn(-c2ccc3ccccc3c2)c(=O)c2ccccc12 | 124 | 3.2 | -55 | 142* | -23 | 149*
O=C(COC(=O)c1n[nH]c2ccccc12)Nc1ccccc1 | 97 | 1.1 | -36 | 43 | 6 | 133*
CCc1ccc(NC(=O)c2ccc3nc(N)sc3c2)cc1 | 106 | 2.6 | -26 | 52 | -1 | 124
Cc1cc(C)n(-c2ccc(C(=O)OCC(=O)Nc3cc(Cl)ccc3[N+](=O)[O-])cc2)n1 | 134* | 0.97 | 0 | -11 | -41 | 100
CN(C)c1ccc(/C=N/NC(=O)c2ccnn2C)cc1 | 87 | 4.4* | -26 | 46 | 21 | 122
O=C(O)c1cnc(-c2ccccc2)nc1Sc1ccccc1Cl | 135* | 1 | -3 | -12 | -40 | 103
O=C(/C=C/Nc1ccc(F)c(F)c1)c1ccc(Br)cc1 | 97 | 8.1* | -44 | 163* | 2 | 141*
Cc1cccc2nc(COc3ccc(Cl)c4cccnc34)cn12 | 97 | 1.4 | -33 | 38 | 4 | 129*
Cc1nc(N)sc1-c1csc(Nc2ncccn2)n1 | 91 | 2.5 | -28 | 177* | 14 | 125
O=C(Nc1ccc(CN2CCOCC2)cc1)c1cccc(F)c1 | 104 | 2.1 | -38 | 76 | -2 | 133*
Fc1ccccc1/C=N/Nc1ncnc2nc[nH]c12 | 89 | 1.8 | -41 | 45 | 12 | 137*
CCc1c(C)nc2ncnn2c1NCCc1ccccc1 | 68 | 0.93 | 12 | -4 | 42 | 89
Cc1cc(CNC(=S)Nc2cccc(Cl)c2Cl)nn1C | 96 | 1 | 7 | 8 | 10 | 92
Cn1c(=O)c2c(nc(CN3CCOCC3)n2CC(=O)c2ccccc2)n(C)c1=O | 108 | x | -2 | 25 | -7 | 99
N#C/C(=C\c1ccc([N+](=O)[O-])cc1)c1nc(C2CC2)cs1 | 92 | 1.5 | -6 | 29 | 8 | 106
O=C(Oc1ccc(-c2nccc(-c3ccccn3)n2)cc1)c1cccc(C(F)(F)F)c1 | 89 | 3.4* | 23 | 33 | 16 | 79
